Measurements published in ChEMBL document CHEMBL4613300, “Pharmacophore-Based Virtual Screening for Identification of Negative Modulators of GLI1 as Potential Anticancer Agents” (ACS Med Chem Lett, 2020).
Calls of active or inactive are those of the source. No cut-off for these calls is given here.

Tests used:
[1] = biological target: T1, Zinc finger protein GLI1 (Homo sapiens) (UniProt P08151); experiment: Inhibition of GLI1 transcriptional activity in human A375 cells assessed as downregulation of GLI1 mRNA expression at 5 uM incubated for 48 hrs by qPCR analysis; type: cell-based; conditions: A-375
T1 sequence (whole entry): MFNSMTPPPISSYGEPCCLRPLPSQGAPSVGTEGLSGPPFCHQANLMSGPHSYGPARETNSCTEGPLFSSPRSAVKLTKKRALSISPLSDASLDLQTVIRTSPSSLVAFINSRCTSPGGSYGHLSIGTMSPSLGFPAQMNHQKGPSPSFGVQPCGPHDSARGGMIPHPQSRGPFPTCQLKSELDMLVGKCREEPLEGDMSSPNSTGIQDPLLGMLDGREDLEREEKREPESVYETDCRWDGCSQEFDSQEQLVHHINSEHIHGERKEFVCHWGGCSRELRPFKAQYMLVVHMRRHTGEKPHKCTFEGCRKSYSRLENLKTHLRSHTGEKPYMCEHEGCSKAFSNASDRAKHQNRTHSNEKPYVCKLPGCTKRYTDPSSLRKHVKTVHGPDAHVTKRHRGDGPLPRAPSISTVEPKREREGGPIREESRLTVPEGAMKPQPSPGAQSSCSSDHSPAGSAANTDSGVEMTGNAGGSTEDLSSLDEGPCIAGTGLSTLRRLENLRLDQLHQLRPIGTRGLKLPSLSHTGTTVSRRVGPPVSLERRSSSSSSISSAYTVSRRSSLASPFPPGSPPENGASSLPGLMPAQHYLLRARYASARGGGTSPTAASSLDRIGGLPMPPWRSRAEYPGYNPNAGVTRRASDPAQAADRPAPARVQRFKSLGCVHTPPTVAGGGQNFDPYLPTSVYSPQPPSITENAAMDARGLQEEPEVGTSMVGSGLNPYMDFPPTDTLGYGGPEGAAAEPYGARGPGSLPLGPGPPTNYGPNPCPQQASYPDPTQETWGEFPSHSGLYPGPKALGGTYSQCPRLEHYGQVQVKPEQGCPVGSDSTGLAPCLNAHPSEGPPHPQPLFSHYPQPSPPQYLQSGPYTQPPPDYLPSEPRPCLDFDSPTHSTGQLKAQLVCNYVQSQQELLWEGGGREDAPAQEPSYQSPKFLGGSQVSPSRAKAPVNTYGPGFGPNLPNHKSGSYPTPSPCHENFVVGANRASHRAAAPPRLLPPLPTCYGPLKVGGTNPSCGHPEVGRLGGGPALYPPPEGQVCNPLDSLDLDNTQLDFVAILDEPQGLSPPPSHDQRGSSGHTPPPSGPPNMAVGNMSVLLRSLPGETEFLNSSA
Outline: (§1)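 A375 cells treated with compound (5 μM) or DMSO for 48 h. mRNA measured by qPCR as gene/(mean of HPRT and EIF2α) ratio, DMSO control set to 1. Mean ± SD.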

MCF-10A = experiment: Cytotoxicity against human MCF10A cells assessed as reduction in cell viability incubated for 72 hrs by trypan blue or crystal violet staining based assay
Daoy = experiment: Antiproliferative activity against human DaOY cells assessed as reduction in cell viability incubated for 72 hrs by trypan blue or crystal violet staining based assay; type: functional
[2] = biological target: T1, Zinc finger protein GLI1 (Homo sapiens); experiment: Inhibition of GLI1 transcriptional activity in human A375 cells assessed as downregulation of Cyclin D1 mRNA expression at 5 uM incubated for 48 hrs by qPCR analysis; type: cell-based; conditions: A-375; outline: as §1
[3] = biological target: T2, Zinc finger protein GLI1 (Mus musculus) (UniProt P47806); experiment: Inhibition of GLI1 transcriptional activity in HH-responsive mouse NIH3T3 cells assessed as reduction in GLI1 protein expression at 5 uM incubated for 48 hrs in presence of SAG by Western blot analysis; type: cell-based
T2 sequence (whole entry): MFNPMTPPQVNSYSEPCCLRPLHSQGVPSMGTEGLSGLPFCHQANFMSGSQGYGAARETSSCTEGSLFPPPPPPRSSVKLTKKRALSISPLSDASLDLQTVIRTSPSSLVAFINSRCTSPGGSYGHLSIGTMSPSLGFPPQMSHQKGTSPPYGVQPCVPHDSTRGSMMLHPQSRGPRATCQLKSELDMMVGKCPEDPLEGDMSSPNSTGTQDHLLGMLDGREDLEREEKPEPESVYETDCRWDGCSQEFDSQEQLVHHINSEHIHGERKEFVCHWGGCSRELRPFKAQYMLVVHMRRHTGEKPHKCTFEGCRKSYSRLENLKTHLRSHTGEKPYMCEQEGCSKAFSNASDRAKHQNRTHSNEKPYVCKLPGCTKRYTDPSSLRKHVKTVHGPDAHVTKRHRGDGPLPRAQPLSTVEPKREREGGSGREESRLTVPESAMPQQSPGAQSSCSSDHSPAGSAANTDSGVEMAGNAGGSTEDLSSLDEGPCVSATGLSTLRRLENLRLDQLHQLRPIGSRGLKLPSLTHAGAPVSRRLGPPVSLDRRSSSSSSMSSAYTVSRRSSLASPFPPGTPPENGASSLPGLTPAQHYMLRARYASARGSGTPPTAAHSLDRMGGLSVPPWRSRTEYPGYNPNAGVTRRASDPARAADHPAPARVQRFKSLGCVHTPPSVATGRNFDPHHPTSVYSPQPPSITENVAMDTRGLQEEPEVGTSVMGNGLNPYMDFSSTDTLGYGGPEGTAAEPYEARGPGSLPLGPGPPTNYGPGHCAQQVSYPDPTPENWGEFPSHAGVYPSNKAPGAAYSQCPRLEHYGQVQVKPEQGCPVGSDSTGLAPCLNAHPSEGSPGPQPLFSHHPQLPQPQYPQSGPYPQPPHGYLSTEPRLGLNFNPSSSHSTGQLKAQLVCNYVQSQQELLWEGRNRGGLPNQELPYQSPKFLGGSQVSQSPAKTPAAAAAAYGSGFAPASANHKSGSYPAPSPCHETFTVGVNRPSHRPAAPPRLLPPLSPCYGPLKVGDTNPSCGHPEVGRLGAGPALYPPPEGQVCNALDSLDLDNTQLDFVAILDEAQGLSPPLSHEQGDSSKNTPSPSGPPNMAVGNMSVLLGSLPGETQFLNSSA
Outline: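 Murine NIH3T3 cells given 100 nM SAG plus compound (5 μM) or DMSO for 48 h. Endogenous GLI1 protein measured by Western blot with HSP90 as loading control, band quantified against SAG-treated cells.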

[4] = biological target: T1, Zinc finger protein GLI1 (Homo sapiens); experiment: Inhibition of GLI1 transcriptional activity in human A375 cells assessed as downregulation of GLI2 mRNA expression at 5 uM incubated for 48 hrs by qPCR analysis; type: cell-based; conditions: A-375; outline: as §1
[5] = biological target: T2, Zinc finger protein GLI1 (Mus musculus); experiment: Inhibition of GLI1 transcriptional activity in HH-responsive mouse NIH3T3 cells assessed as reduction in SAG-induced luciferase activity at 5 uM incubated for 48 hrs by luciferase reporter gene assay relative to control; type: cell-based
Outline: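 HH-responsive NIH3T3 cells carrying a GLI-dependent firefly luciferase reporter with renilla control, treated 48 h with 100 nM SAG plus compound (5 μM). Firefly/renilla ratio normalised to SAG-only cells set at 100%, reported as percent inhibition.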

[6] = biological target: T1, Zinc finger protein GLI1 (Homo sapiens); experiment: Inhibition of GLI1 transcriptional activity in human A375 cells assessed as downregulation of HIP1 mRNA expression at 5 uM incubated for 48 hrs by qPCR analysis; type: cell-based; conditions: A-375; outline: as §1
[7] = biological target: T1, Zinc finger protein GLI1 (Homo sapiens); experiment: Inhibition of GLI1 transcriptional activity in human A375 cells assessed as downregulation of PTCH1 mRNA expression at 5 uM incubated for 48 hrs by qPCR analysis; type: cell-based; conditions: A-375; outline: as §1
A-375 [8] = experiment: Antiproliferative activity against human A375 cells assessed as reduction in cell viability incubated for 72 hrs by trypan blue or crystal violet staining based assay; type: functional
A-375 [9] = experiment: Antiproliferative activity against human A375 cells transfected with lentivrus-encoding shRNA against GLI1 assessed as reduction in cell viability incubated for 72 hrs by trypan blue or crystal violet staining based assay; type: functional
Outline: (§2)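 A375 melanoma cells transduced with control lentivirus (LV-c), LV-shGLI1 or LV-shGLI2, with knockdown checked by Western blot (HSP90 loading control). Cells treated with DMSO or compound at the indicated doses for 72 h, then viability read. Values are mean ± SD of at least three independent experiments.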

A-375 [10] = experiment: Antiproliferative activity against human A375 cells transfected with lentivrus-encoding shRNA against GLI2 assessed as reduction in cell viability incubated for 72 hrs by trypan blue or crystal violet staining based assay; type: functional; outline: as §2
[11] = Homo sapiens, Daoy, 72 h, read-out: IC50
[12] = Homo sapiens, A-375, 72 h, read-out: IC50

Row | SMILES | inhibition [3] | inhibition [5] | IC50 (A-375 [8]; [12]) | IC50 (Daoy; [11]) | also measured
1 | CCOC(=O)c1c(-c2ccccc2)csc1NC(NC(=O)c1cccc2ccccc12)C(Cl)(Cl)Cl (centres undefined) | inactive | 7% |  |  | IC50 (Daoy; daoy): Not Active; IC50 (A-375 [8]; a-375): Not Active
2 | CCOC(=O)c1c(-c2ccccc2)csc1NC(NC(=O)c1ccc(C)cc1)C(Cl)(Cl)Cl (centres undefined) | inactive |  |  |  | IC50 (Daoy; daoy): Not Active; IC50 (A-375 [8]; a-375): Not Active
3 | O=C(NCc1ccc2c(c1)OCO2)c1cnn2c(C(F)F)cc(C3CC3)nc12 | inactive |  |  |  | 
4 | CC1(C)CC(NC(=O)c2cnn3c(C(F)F)cc(C4CC4)nc23)c2ccccc2O1 (centres undefined) | Active | 40% | 2200 nM | 2300 nM | inhibition [1]: Active; Activity (MCF-10A): Non-Toxic; inhibition [2]: Active; inhibition [4]: Active; inhibition [6]: Active; inhibition [7]: Active
5 | O=C(NC1CCCCC1)c1cnn2c(C(F)F)cc(C3CC3)nc12 | inactive |  |  |  | 
6 | O=C(NCCc1ccccc1)c1cnn2c(C(F)F)cc(C3CC3)nc12 | inactive |  |  |  | 
7 | O=C(NC1CCCc2ccccc21)c1cnn2c(C(F)(F)F)cc(-c3cccs3)nc12 (centres undefined) | Active | 49% | 1200 nM | 4400 nM | inhibition [1]: Active; Activity (MCF-10A): Non-Toxic; inhibition [2]: Active; Activity (A-375 [9]): inactive; inhibition [4]: Active; inhibition [6]: Active; Activity (A-375 [10]): inactive; inhibition [7]: Active
8 | O=C(NC1CCOc2ccccc21)c1cnn2c(C(F)F)cc(C3CC3)nc12 (centres undefined) | inactive |  |  |  | IC50 (Daoy; daoy): Not Active; IC50 (A-375 [8]; a-375): Not Active
9 | O=C(NC1CCCc2ccccc21)c1cnn2c(C(F)F)cc(C3CC3)nc12 (centres undefined) | Active | 54% | 5000 nM | 7500 nM | 
10 | O=C(c1cnn2c(C(F)F)cc(C3CC3)nc12)N(Cc1ccccc1)Cc1ccccc1 | inactive |  |  |  | 
11 | Cc1cc(C(F)F)n2ncc(C(=O)NC3CC(C)(C)Oc4ccccc43)c2n1 (centres undefined) | inactive | 0% |  |  | IC50 (Daoy; daoy): Not Active; IC50 (A-375 [8]; a-375): Not Active
12 | COc1cc(OC)c2c(=O)c(-c3ccc(OCC=C(C)C)c(OCC=C(C)C)c3)coc2c1 | Active | 46% | 400 nM | 130 nM | inhibition [1]: Active; inhibition [2]: Active; Activity (A-375 [9]): inactive; inhibition [4]: Active; inhibition [6]: Active; Activity (A-375 [10]): inactive; inhibition [7]: Active
13 | COc1c(O)cc2oc3cc(O)c(CC=C(C)C)c(O)c3c(=O)c2c1CC=C(C)C [MANGOSTIN] | Active | 43% | 2700 nM | 1900 nM | 
14 | CCOC(=O)c1c(-c2ccccc2)csc1NC(NC(=O)c1ccc([N+](=O)[O-])cc1)C(Cl)(Cl)Cl (centres undefined) | Active | 74% | 5200 nM | 3100 nM | 
15 | O=C(NC1CCCc2ccccc21)c1cnn2c(C(F)(F)F)cc(-c3ccco3)nc12 (centres undefined) | Active | 66% | 600 nM | 5700 nM | 

The next lines start with results.

Row | inhibition [3] | inhibition [5] | IC50 (A-375 [8]; [12]) | SMILES | IC50 (Daoy; [11]) | also measured
16 | Active | 40% | 12000 nM | CCOC(=O)c1c(-c2ccccc2)csc1NC(NC(=O)c1ccccc1)C(Cl)(Cl)Cl (centres undefined) | 900 nM | inhibition [1]: Active; Activity (MCF-10A): Non-Toxic; inhibition [2]: Active; inhibition [4]: Active; inhibition [6]: Active; inhibition [7]: Active
17 | inactive | 38% | 5100 nM | CCOC(=O)c1c(-c2ccccc2)csc1NC(NC(C)=O)C(Cl)(Cl)Cl (centres undefined) | 2800 nM | 
18 | Active | 51% | 2700 nM | CCOC(=O)c1c(-c2ccccc2)csc1NC(NC(=O)c1ccco1)C(Cl)(Cl)Cl (centres undefined) | 4300 nM | 
19 | inactive |  |  | CCOC(=O)c1c(-c2ccccc2)csc1NC(NC(=O)c1ccccc1C)C(Cl)(Cl)Cl (centres undefined) |  | IC50 (Daoy; daoy): Not Active; IC50 (A-375 [8]; a-375): Not Active
20 | Active | 81% | 6100 nM | CCOC(=O)c1c(-c2ccccc2)csc1NC(NC(=O)c1cccc(Cl)c1)C(Cl)(Cl)Cl (centres undefined) | 5500 nM | 
21 | Active | 78% | 2000 nM | CCOC(=O)c1c(-c2ccccc2)csc1NC(NC(=O)c1ccc(Br)cc1)C(Cl)(Cl)Cl (centres undefined) | 3400 nM | 
22 | inactive |  |  | CCOC(=O)c1c(-c2ccccc2)csc1NC(NC(=O)c1cccc(C)c1)C(Cl)(Cl)Cl (centres undefined) |  | IC50 (Daoy; daoy): Not Active; IC50 (A-375 [8]; a-375): Not Active
